The record followed here is ChEMBL document CHEMBL3102698, “New highly toxic bile acids derived from deoxycholic acid, chenodeoxycholic acid and lithocholic acid” (Bioorg Med Chem, 2014).

One may read the IC50 as the concentration at which inhibition is half-maximal.

The test system of test [1] is Caco-2. As to the kind of experiment: Cytotoxicity against human Caco2 cells assessed as cell viability at 50 uM after 24 hrs by MTT assay relative to control. Format: functional. The settings on record: Caco-2, 24 h, read-out: Activity. (In general: Formazan colour is commonly taken as a measure of viable cells.)
Test [2] can be described thus: Cytotoxicity against human HT1080 cells assessed as cell viability after 24 hrs by MTT assay. It counts as functional, cell-based. The settings on record: HT-1080, 24 h. The essentials:
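Cells grown to 70% confluence (Caco-2 seeded 8 × 10^3/well, HT1080 12 × 10^4/well), serum-starved 1 h, then exposed 24 h serum-free to 0.1-1000 µM (DMSO ≤0.5%). MTT 0.5 mg/mL added for 3 h at 37 °C; formazan dissolved in DMSO, OD read at 540 nm. Viability taken as % of untreated OD. IC50 fitted from eight concentration levels, at least three experiments in triplicate.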

In test [3] the test system is Caco-2. Nature of the test: Induction of ROS production in human Caco2 cells at 10 uM after 0.5 to 24 hrs by 2',7'-dichlorfluorescein-diacetate staining-based fluorescence assay. It counts as functional, cell-based. The essentials:
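Caco-2 at 70-80% confluence exposed in serum-free medium for 30 min or 24 h (compounds 10 µM, natural bile acids 100 µM). Medium then replaced with 100 µM 2',7'-dichlorofluorescein diacetate for 30 min at 37 °C, cells washed with PBS, fluorescence read at ex 490/em 530 nm. Signal expressed relative to vehicle and corrected for MTT viability; n = 3.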

Activity calls are given as the source filed them. The calls are words filed in the database; no cut-off is given here.

`CCCNC(=O)CC[C@@H](C)[C@H]1CC[C@H]2[C@@H]3CC[C@@H]4C[C@@H](N=[N+]=[N-])CC[C@]4(C)[C@H]3C[C@H](O)[C@]12C`: in the test with Caco-2 [1], the viability at 50 µM was determined as 60%. For the same compound, the IC50 in test [2] is 6.3 µM. For the same compound, in the test with Caco-2 [3], the outcome was Active.
